Series [1] has as its system MCF7. The experiment in a line: Reversal of hyperpolarized mitochondrial membrane potential in human MCF7 cells assessed as cells with vital and intact mitochondrial membranes at 20 uM after 12 hrs by JC1 staining-based flow cytometric analysis. The format is functional. In a few lines:
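MCF-7 cells treated 12 h (5, 10 or 20 µM), then stained with JC-1. Depolarization read as the ratio of green J-monomer to red J-aggregate fluorescence.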
For orientation: A flow cytometer gives signals particle by particle.

Series [2] has as its system MCF7. The experiment in a line: Reversal of hyperpolarized mitochondrial membrane potential in human MCF7 cells assessed as cells with vital and intact mitochondrial membranes at 10 mM after 12 hrs by JC1 staining-based flow cytometric analysis. The class given is functional. In outline: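 MCF-7 treated 12 h, then stained with JC-1. Mitochondrial potential read as the ratio of green J-monomer to red J-aggregate fluorescence, where a higher ratio marks depolarization. P < 0.05 computed against the […] DCA-treated group.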

Series [3] relates to A549. Kind of series: Cytotoxicity against human A549 cells assessed as growth inhibition after 72 hrs by MTT assay. The class given is functional, cell-based. The conditions noted are these: A549, 72 h. In general terms: Tetrazolium assays rely on reduction of a dye to a coloured formazan, in cell work by metabolically active cells.
For series [4], the system named is MCF7. Kind of series: Cytotoxicity against human MCF7 cells assessed as growth inhibition after 72 hrs by MTT assay. The format is functional, cell-based. The conditions noted are these: MCF7, 72 h.
The nature of series [5]: Cytotoxicity against human MCF10A cells assessed as growth inhibition at 20 uM after 72 hrs by MTT assay relative to control. The format is cell-based, MCF-10A. The conditions noted are these: read-out: GI.
Series [6] can be described thus: Cytotoxicity against human MCF10A cells assessed as growth inhibition at 10 mM after 72 hrs by MTT assay relative to control. The format is cell-based, MCF-10A. The conditions noted are these: read-out: GI.
The test system of series [7] is MCF7. Kind of series: Induction of apoptosis in human MCF7 assessed as early apoptotic cells at 10 mM after 10 hrs by FITC-annexin V/propidium iodide staining-based flow cytometric analysis (reference value: 2.38%). The format is functional.
In series [8] the test system is MCF7. The experiment in a line: Induction of apoptosis in human MCF7 assessed as late apoptotic cells at 10 mM after 10 hrs by FITC-annexin V/propidium iodide staining-based flow cytometric analysis (reference value: 1.95%). The format is functional.
Series [9] concerns MCF7. Kind of series: Induction of apoptosis in human MCF7 assessed as necrotic cells at 10 mM after 10 hrs by FITC-annexin V/propidium iodide staining-based flow cytometric analysis (reference value: 1.86%). The class given is functional.
For series [10], the system named is MCF7. The experiment in a line: Induction of apoptosis in human MCF7 assessed as viable cells at 10 mM after 10 hrs by FITC-annexin V/propidium iodide staining-based flow cytometric analysis (reference value: 93.8%). The class given is functional. The conditions noted are these: MCF7, 10 h, read-out: Activity.
The species named for series [11] is Sus scrofa. The experiment in a line: Activation of pig heart PDC assessed as production of NADH at 10 mM in presence of ATP. In outline:
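Pig PDC with its intrinsic PDKs preincubated 40 min at 37 °C at 80 µg/ml in Mops buffer pH 7.20 with acetyl-CoA, NADH, NaF. Kinase step run 3 min at 37 °C after 2.2-fold dilution into buffer with 55 µM ADP and 100 µM ATP, stopped with ADP/pyruvate. Residual PDC activity read as NADH at 340 nm in Tris pH 7.8 with NAD+, pyruvate, CoA, thiamine pyrophosphate.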

In series [12] the target is T1, [Pyruvate dehydrogenase (acetyl-transferring)] kinase isozyme 1, mitochondrial (Homo sapiens, UniProt Q15118). The conditions noted are these: MCF7, 10 mM.
Series [13] concerns the target T1, [Pyruvate dehydrogenase (acetyl-transferring)] kinase isozyme 1, mitochondrial. The conditions noted are these: MCF7, 10 mM. This is another data set of the same source.
For series [14] the target is unchanged. The conditions noted are these: MCF7, 10 mM. This is another data set of the same source.
For series [15] the target is unchanged. The conditions noted are these: MCF7, 10 mM. The source holds these as a separate data set.
For series [16] the target is unchanged. The conditions noted are these: MCF7, 10 mM. The source holds these as a separate data set.
The target is the same in series [17]. The experiment in a line: Inhibition of PDK1 in human MCF7 cells assessed as increase in oxygen consumption rate at 20 uM after 12 hrs. The class given is cell-based. In outline: (§1)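 MCF-7 cells at 2.7×10⁴ cells/well in XF24 plates, attached, then grown 24 h at 37 °C in 5% CO2. Treated 12 h at 5, 10 or 20 µM, rinsed into glycolysis stress-test medium and held 1 h at 37 °C without CO2. OCR, ECAR and PPR then measured on a Seahorse XFe24 analyser. Significance P < 0.05 versus untreated control.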

Series [18] has the same target. The experiment in a line: Inhibition of PDK1 in human MCF7 cells assessed as decrease in extracellular acidification rate at 20 uM after 12 hrs. The class given is cell-based. In outline:
as §1

Series [19] has the same target. The experiment in a line: Inhibition of PDK1 in human MCF7 cells assessed as decrease in proton production rate at 20 uM after 12 hrs. The format is cell-based. In outline:
as §1

Series [20] has the same target. Kind of series: Inhibition of PDK1 in human MCF7 cells assessed as increase in ratio of oxygen consumption rate to extracellular acidification rate at 20 uM after 12 hrs. The format is cell-based. In outline:
as §1

Series [21] deals with MCF7. The experiment in a line: Induction of mitochondrial membrane potential depolarization in human MCF7 cells at 60 uM after 12 hrs by TMRM staining-based assay. The class given is functional, cell-based.
Series [22] can be described thus: Cytotoxicity against human MCF10A cells assessed as growth inhibition at 10 uM after 72 hrs by MTT assay relative to control. The conditions noted are these: read-out: GI. The format is cell-based, MCF-10A.
The nature of series [23]: Cytotoxicity against human MCF10A cells assessed as growth inhibition at 40 uM after 72 hrs by MTT assay relative to control. The conditions noted are these: read-out: GI. The class given is cell-based, MCF-10A.
Series [24] concerns A549. Kind of series: Cytotoxicity against human A549 cells assessed as growth inhibition at 40 uM after 72 hrs by MTT assay relative to control. The class given is functional, cell-based.
In series [25] the test system is MCF7. Kind of series: Cytotoxicity against human MCF7 cells assessed as growth inhibition at 40 uM after 72 hrs by MTT assay relative to control. The class given is functional, cell-based.
Series [26] concerns MCF7. Kind of series: Induction of apoptosis in human MCF7 assessed as early apoptotic cells at 20 uM after 10 hrs by FITC-annexin V/propidium iodide staining-based flow cytometric analysis (reference value: 2.38%). The class given is functional.
For series [27], the system named is MCF7. The experiment in a line: Induction of apoptosis in human MCF7 assessed as late apoptotic cells at 20 uM after 10 hrs by FITC-annexin V/propidium iodide staining-based flow cytometric analysis (reference value: 1.95%). The format is functional.
In series [28] the test system is MCF7. Kind of series: Induction of apoptosis in human MCF7 assessed as necrotic cells at 20 uM after 10 hrs by FITC-annexin V/propidium iodide staining-based flow cytometric analysis (reference value: 1.86%). The class given is functional.
The test system of series [29] is MCF7. The experiment in a line: Induction of apoptosis in human MCF7 assessed as viable cells at 20 uM after 10 hrs by FITC-annexin V/propidium iodide staining-based flow cytometric analysis (reference value: 93.8%). The conditions noted are these: MCF7, 10 h, read-out: Activity. The format is functional.
Series [30] concerns MCF7. The experiment in a line: Cytotoxicity against human MCF7 cells assessed as growth inhibition at 40 uM after 72 hrs by IncuCyte Zoom live cells imaging method. The class given is functional, cell-based.
Series [31] has as its target T1, [Pyruvate dehydrogenase (acetyl-transferring)] kinase isozyme 1, mitochondrial. The experiment in a line: Inhibition of recombinant N-terminal 6xHis-SUMO-tagged human PDK1 (29 to 436 residues) expressed in Escherichia coli BL-21 assessed as phosphorylation of RYHGHSMSDP at 50 uM after 30 mins by Kinase-Glo luminescent assay. In general terms: Kinase-Glo reads ATP consumption through a luciferase reaction.

The species entered for series [32] is Sus scrofa. Kind of series: Activation of pig heart PDC assessed as production of NADH at 50 uM in presence of ATP. In outline: (§2)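 Pig heart PDC (80 µg/ml, carrying intrinsic PDK activity) preincubated 40 min at 37 °C in Mops pH 7.20 buffer with NaF, acetyl-CoA, NADH and DTT. Kinase step 3 min at 37 °C with 55 µM ADP and 100 µM ATP, or no ATP. Stopped with ADP/pyruvate. Residual PDC activity then read as NADH formation at 340 nm, 37 °C, in Tris pH 7.8 with TPP, NAD+, pyruvate and CoA.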

Series [33] is filed under the species Sus scrofa. The experiment in a line: Activation of pig heart PDC assessed as production of NADH at 50 uM in absence of ATP. In outline:
as §2

The target of series [34] is T1, [Pyruvate dehydrogenase (acetyl-transferring)] kinase isozyme 1, mitochondrial. Kind of series: Inhibition of recombinant N-terminal 6xHis-SUMO-tagged human PDK1 (29 to 436 residues) expressed in Escherichia coli BL-21 assessed as activation of PDC at 50 uM.
For series [35] the target is unchanged. The experiment in a line: Inhibition of recombinant N-terminal 6xHis-SUMO-tagged human PDK1 (29 to 436 residues) expressed in Escherichia coli BL-21 assessed as suppression of PDC phosphorylation at S293 at 50 uM after 30 mins by Western blot method.
Series [36] has the same target. Kind of series: Inhibition of PDK1 in human MCF7 cells assessed as decrease in lactate production at 20 uM after 12 hrs.
Series [37] concerns A549. Kind of series: Cytotoxicity against human A549 cells assessed as growth inhibition at 40 uM after 72 hrs by IncuCyte Zoom live cells imaging method. The format is functional, cell-based.

The source made the active and inactive calls. No cut-off for these calls is given here.

Experimental findings from ChEMBL document CHEMBL3813671, “Unexpected Discovery of Dichloroacetate Derived Adenosine Triphosphate Competitors Targeting Pyruvate Dehydrogenase Kinase To Inhibit Cancer Proliferation” (J Med Chem, 2016) are described below.

For orientation: IC50 means the midpoint of a concentration-inhibition curve. With `O=C([O-])C(Cl)Cl.[Na+]` [SODIUM DICHLOROACETATE], the Activity in the series with MCF7 [1] came to 77.7%; in the series on MCF7 [2] it was 69%; in the series with MCF7 [7], 3.64%; with MCF7 [8], 9.94%; with MCF7 [9], 3.09%. The concentration for half-maximal inhibition (IC50) was found to be 23600 µM in the series on A549 [3] and 12400 µM in the series with MCF7 [4]. For the same compound, the inhibition at 72 h, 20 µM in [5] was 3.42%. The inhibition at 72 h, 10000 µM in series [6] amounted to 41.1%. Further, the viability at 10000 µM in the series with MCF7 [10] amounted to 83.3%. Besides, the outcome in the series listed under Sus scrofa [11] was Active. Also, the inhibition result in series [12], in series [13], in series [14], in series [15] and in series [16] was “Active” in each case.

Take `O=C(Nc1c(Cl)ncnc1Cl)C(Cl)Cl`: the inhibition result in series [17], in series [18], in [19], in series [20], in series [31] and in series [34] was “Active” in each case. The inhibition result in series [35] and in series [36] was “Active” in each case. Moreover, the Activity in the series with MCF7 [1] was found to be 60.1%; in the series with MCF7 [26], 4.84%; with MCF7 [27], 10.6%; in the series on MCF7 [28] it was 3.91%. Moreover, the outcome in the series on MCF7 [21] and in the series filed under Sus scrofa [33] was Active. Further, the half-inhibitory concentration (IC50) is 28.4 µM in the series with A549 [3] and 19.3 µM in the series with MCF7 [4]. Further, the inhibition at 72 h, 10 µM in [22] came to 4.91%. The inhibition at 72 h, 40 µM in [23] was 42.4%. Besides, the “growth inhibition (GI)” value in the series on A549 [24], with MCF7 [25] and in the series with MCF7 [30] was “Active” in each case. Also, the viability at 20 µM in the series with MCF7 [29] worked out at 80.7%. In addition, the outcome in the series listed under Sus scrofa [32] was inactive.

As to `Cc1nc(Cl)c(NC(=O)C(Cl)Cl)c(Cl)n1`, the inhibition result in [17], in [18], in series [19], in series [20], in series [31] and in [34] was “Active” each time. Besides, the inhibition result in [35] and in [36] was “Active” in each case. The Activity in the series with MCF7 [1] is given as 68.6%; with MCF7 [26], 4.43%; with MCF7 [27] it was 9.87%; in the series with MCF7 [28], 2.7%. The result with MCF7 [21] and in the series listed under Sus scrofa [33] was Active. Moreover, the half-maximal inhibitory concentration (IC50) is 26 µM in the series with A549 [3] and 22.9 µM in the series on MCF7 [4]. For the same compound, in [22], the inhibition at 72 h, 10 µM turned out to be 7.57%. Further, in series [23], the inhibition at 72 h, 40 µM stood at 41.6%. The “growth inhibition (GI)” value in the series with A549 [24], with MCF7 [25] and in the series on A549 [37] was “Active” each time. Moreover, the viability at 20 µM in the series on MCF7 [29] turned out to be 83%. Also, in the series filed under Sus scrofa [32], the outcome was inactive.
